Rows were chosen to be rich in hits. Some 4.1% of all compounds tested hit in one or more screens of this group.
TAG inh: inhibitors of triacylglycerol accumulation; H9c2 cells, Nile Red lipid (TAG) fluorescence; cells loaded with 200 µM oleic acid; inhibition, % at 12.5 µM; 230,000 tested, 0.66% active;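 active = pattern-corrected inhibition of lipid staining of at least 50% with the nuclear-stain viability signal not falling by more than 50%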
AHR act: activates the human aryl hydrocarbon receptor. P35869. AHR-responsive luciferase reporter cells, luminescence. activation, % at 5 µM. 320,000 tested, 2.5% active; in the data active = activation above about 47%
Target sequence (P35869 whole entry, looked up): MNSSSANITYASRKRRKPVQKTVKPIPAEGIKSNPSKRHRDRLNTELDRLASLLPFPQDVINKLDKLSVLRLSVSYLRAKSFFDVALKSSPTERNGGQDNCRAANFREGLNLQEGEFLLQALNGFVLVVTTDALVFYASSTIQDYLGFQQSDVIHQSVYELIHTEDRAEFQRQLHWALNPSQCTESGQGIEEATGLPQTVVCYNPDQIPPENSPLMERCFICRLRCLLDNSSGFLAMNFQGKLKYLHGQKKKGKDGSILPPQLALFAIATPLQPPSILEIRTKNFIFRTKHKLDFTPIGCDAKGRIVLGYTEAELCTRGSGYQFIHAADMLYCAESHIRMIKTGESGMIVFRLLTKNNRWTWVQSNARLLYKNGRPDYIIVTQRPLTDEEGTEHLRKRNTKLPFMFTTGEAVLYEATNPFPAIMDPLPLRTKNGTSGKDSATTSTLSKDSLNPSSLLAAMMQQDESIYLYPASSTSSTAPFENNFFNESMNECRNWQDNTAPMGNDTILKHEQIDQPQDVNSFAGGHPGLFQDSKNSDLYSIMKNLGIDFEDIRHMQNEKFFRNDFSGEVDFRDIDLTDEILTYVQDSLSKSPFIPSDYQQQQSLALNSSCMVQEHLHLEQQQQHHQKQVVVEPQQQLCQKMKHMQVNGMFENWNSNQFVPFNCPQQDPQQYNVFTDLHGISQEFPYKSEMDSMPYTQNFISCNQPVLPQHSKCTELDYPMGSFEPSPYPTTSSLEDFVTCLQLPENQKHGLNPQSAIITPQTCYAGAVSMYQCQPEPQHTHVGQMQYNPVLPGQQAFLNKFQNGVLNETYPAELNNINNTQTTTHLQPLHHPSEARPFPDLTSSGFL
SMARCA2 activ: SMARCA2 function activation, primary screen; MG213 cells, MMTV-luciferase reporter, dexamethasone, overnight; activation, % at 9.1 µM; 370,000 tested, 1% active; AID 652017; in the data active = activation above about 7.8%
Efflux pump mplx: antifungal efflux pump inhibition, Nile Red retention. 330,000 tested, 0.44% active. S. cerevisiae Candida pump triplex. inhibition, % at 10 µM;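 active = plate passing quality check with inhibition over a set limit, or well fluorescence over plate mean plus 4 SD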;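 note: Nile Red retained in pooled yeast measured as flow cytometry median fluorescence; higher means more Nile Red kept so more efflux inhibition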
Tb MetRS inh: blocks T. brucei methionyl-tRNA synthetase activity; 360,000 tested, 0.4% active; purified T. brucei MetRS, ATP depletion, Kinase-Glo luminescence; AID 624268; inhibition, % at 11.9 µM;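 active = inhibition above a per-plate cutoff of the control wells' mean inhibition plus 3 SD, cut at about 5.5% in these data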
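assay system = parasite MetRS enzyme | timing = 15 min preincubation, 2 h reaction, all 25 °C | evaluation = percent inhibition relative to median high and low control wells | medium = HEPES buffer containing pyrophosphatase, BSA, spermine, DTT | compound = single dose, 11.9 µM final nominal, 0.9% final DMSO | detection = Kinase-Glo luminescence, ATP depletion format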
SMARCA2 conf: SMARCA2 activation, confirmation screen; shares compounds with SMARCA2 activ; MG213 cells, MMTV-luciferase with dexamethasone, luminescence, overnight; MG213 cells expressing E1A, Rb sequestered; DMSO wells 0%, reference activator 100%; activation, % at 9.1 µM; 3,500 tested, 30% active;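 active = activation above its plate's cutoff, the mean activation of tested wells plus 3 SD, cut at about 7.9% in these data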
GAL4-VP16 Luc: counter-screen for SMARCA2 activators: GAL4-VP16 luciferase reporter activation; AID 686939; activation, % at 9.1 µM; shares compounds with SMARCA2 activ; 3,500 tested, 41% active; HEK293 GAL4-VP16 pG5luc reporter, luciferase luminescence; scaled: DMSO wells 0%, SAHA wells 100%;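 active = activation above the solvent-only control well mean plus 3 SD, averaged across control plates, cut at about 5.2% in these data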
Hits are given with their value; 0 = inactive; - = not tested or not shown; ! = a repeat was not active.

SMILES | TAG inh | AHR act | SMARCA2 activ | Efflux pump mplx | Tb MetRS inh | SMARCA2 conf | GAL4-VP16 Luc
CC1(C)CCC(C)(C)c2cc(NC(=O)c3ccc(C(=O)O)cc3)ccc21 | - | - | 0 | - | - | - | -
Oc1cc(-c2ccncc2)cc2cccnc12 | 0 | 0 | 0 | 0 | 0 | - | -
C=CCOC(=O)N[C@H](c1ccccc1)[C@H](C)/C=C/CC(=O)OC | - | - | 0 | - | - | - | -
O=c1[nH]c(/C(Cl)=C/c2cc(Cl)ccc2O)nc2cc(Cl)ccc12 | - | 0 | 0 | 0 | 0 | - | -
C=CCn1c(-c2ccccc2)c[nH]c1=S | 0 | 0 | 13 | 0 | 0 | 0 | 6.0
COc1ccc(-c2noc(-c3cc4ccccc4oc3=O)n2)cc1 | - | 0 | - | 0 | - | - | -
CCN=c1sc(C(=O)OC)cc(=O)n1CC | 0 | 0 | 10.6 | 0 | 0 | 8.6 | 0
O=C(CCl)NC1CCCc2ccccc21 (stereo not drawn) | 0 | 0 | 9.3 | 0 | 0 | 0 | 0
c1ccc(-c2nnc(-c3ccco3)o2)cc1 | 0 | 0 | 8.4 | 0 | 0 | 0 | 9.0
O=C(Nc1nc2ccccc2n1CCN1CCOCC1)c1ccc(Cl)cc1 | 0 | 0 | 8.0 | 0 | 0 | 0 | 0
CC1(C(=O)NS(=O)(=O)c2cccc(Cl)c2)CCN1C(=O)c1ccccc1 (stereo not drawn) | 0 | - | 0 | - | 0 | - | -
C/C(=N\NC(=O)c1ccc(Cl)cc1)c1ccc(Br)s1 | 0 | 0 | 0 | 0 | 0 | - | -
C/C(=N\Nc1cccc([N+](=O)[O-])c1)c1ccccc1O | 0 | 0 | 12 | 0 | 0 | 0 | 0
COc1ccc(C(=O)NCC2CCN(C(=O)C(=O)c3cc4ccccc4o3)CC2)c(OC)c1 | - | - | 0 | - | - | - | -
O=C(COc1cccc(C(F)(F)F)c1)Nc1cccnc1 | 0 | 0 | 8.4 | 0 | 0 | 0 | 0
CCN(CC)C(=O)CN(C#N)c1nc(C)cc(C)n1 | - | 0 | 0 | 0 | 0 | - | -
Cc1csc(=NC(=O)c2ccccc2)n1Cc1ccco1 | - | 0 | 0 | 0 | 0 | - | -
Cc1nc2ccc(-c3nc4ccccc4[nH]3)cc2[nH]1 | 0 | 0 | 16 | 0 | 0 | 14 | 12
O=C(/C=C/c1ccccc1[N+](=O)[O-])OCC(=O)c1ccccc1 | 0 | 0 | 10.3 | 0 | 0 | 8.0 | 0
Clc1ccc2nc(-c3cccc(Br)c3)c(Cc3ccsc3)n2c1 | - | - | 8.9 | - | 0 | 0 | 0
O=C(C1=NN[C@@H]2C(=O)N(c3cccc(C(F)(F)F)c3)C(=O)[C@H]12)c1ccc2ccccc2n1 | 0 | 0 | 0 | 0 | 0 | - | -
CCOC(=O)C1=CCN(S(=O)(=O)c2ccc(Br)cc2)C1c1ccc(F)cc1 (stereo not drawn) | - | - | 0 | - | - | - | -
CCOC(=O)[C@]12CCCC3=C1N(CCC3)C(=O)[C@@H](CC(=O)NCc1ccc(OC)c(OC)c1)C2 | - | - | 8.0 | - | - | 0 | 0
CCN(CC)CCN1C(=O)C(=O)/C(=C(/O)c2cnn(-c3ccccc3)c2C)C1c1ccc(C)o1 (stereo not drawn) | 0 | 0 | 12 | 0 | 0 | 0 | 0
COc1ccc(/C=C2\OC(=O)c3c(OC)cccc32)cc1OC | - | 0 | 8.6 | 0 | 0 | 22.1 | 13.9
SMILES | TAG inh | AHR act | SMARCA2 activ | Efflux pump mplx | Tb MetRS inh | SMARCA2 conf | GAL4-VP16 Luc
Cc1cc2ncn(/N=C/c3cccnc3)c2cc1C | 0 | 0 | 0 | 0 | 0 | - | -
C=CCOc1c(Cl)cc(CNCCC)cc1Cl | - | 0 | 0 | 0 | 0 | - | -
CN(C)CCCn1c2c3ccccc3ccc2c2oc(=O)c3ccccc3c21 | 77.8 | - | 12.3 | - | 0 | 54.1 | 0
O=C1[C@@H](CCc2ccccc2)[C@@H]2c3cc4ccccc4cc3C=NN2[C@@H]2c3cc4ccccc4cc3C=NN12 | - | - | 0 | - | - | - | -
O=C(N[C@H](C(=O)N1CCC[C@H]1C(=O)NC1CCCC1)c1ccccc1)C1CCCC1 | - | - | 0 | - | - | - | -
O=C(O)c1nn(-c2ccccc2)nc1-c1nn(-c2ccccc2)nc1C(=O)O | 0 | 0 | 0 | 0 | 0 | - | -
O=C(CSCc1ccc(F)cc1)Nc1ccc(F)cc1 | - | 0 | 0 | 0 | 0 | - | -
CCOc1ccc(NC(=O)Nc2ccc3nsnc3c2)cc1 | - | 0 | 0 | 0 | 0 | - | -
O=C(CCc1ccccc1)N[C@H]1[C@@H](O)CCC[C@]12C(=O)N(Cc1ccccc1)c1ccccc12 | - | - | 0 | - | - | - | -
CNC(=S)N/N=C/c1c(C)c(C(=O)c2ccc(F)cc2)n2ccccc12 | - | 0 | 0 | 0 | 0 | - | -
C#CCNC(=O)C[C@H]1C(=O)N(CC=C)C2=CCCC[C@@]21C(=O)OCC | - | - | 0 | - | - | - | -
COc1ccc(N2C(=O)C3C(C2=O)C(C(=O)c2ccc(Cl)cc2)N2CCCC32)cc1 (stereo not drawn) | 0 | 0 | 12 | 0 | 0 | 0 | 0
COc1ccc(-c2ccc3c(n2)CCCN3S(=O)(=O)c2c(C)noc2C)cc1 | - | - | 0 | - | - | - | -
Cc1nn(-c2ccccc2)c(Cl)c1/C=N/Nc1ccc(Cl)c(C(=O)O)c1 | - | 0 | 8.9 | 0 | 0 | 9.4 | 14
COc1cccc2c(=O)c(C(=O)NCc3cccs3)c[nH]c12 | 0 | 0 | 10 | 0 | 0 | 17 | 5.9
CCOc1cc(CNc2ccc(N3CCN(C(C)=O)CC3)cc2)cc(Br)c1OC | - | 0 | 8.6 | 0 | 0 | 0 | 0
O=C(CSc1ccccc1)Nc1ccc(-c2nc3ccccc3[nH]2)cc1 | - | 0 | 0 | 0 | 0 | - | -
CCN1CCN(c2ccc(NC(=O)c3ccco3)cc2)CC1 | 0 | 0 | 8.3 | 0 | 0 | 0 | 0
CCc1nc(SC)[nH]c(=O)c1C | 0 | 0 | 0 | 0 | 0 | - | -
Cc1ccc(S(=O)(=O)C2CS(=O)(=O)CC2O)cc1 (stereo not drawn) | - | 0 | 0 | 0 | 0 | - | -
O=C(Nc1ccc(F)cc1)C(CCc1ccccc1)N1CCN(C(=O)c2ccco2)CC1 (stereo not drawn) | - | - | 8.7 | - | 0 | 0 | 0
O=C(Nc1ccc(-c2nc3ccccc3[nH]2)cc1)c1ccc2c(c1)OCO2 | - | 0 | 19 | 0 | 0 | 13 | 0
COc1ccc(CCNc2nc3ccccc3n3nnnc23)cc1OC | 0 | 54 | 18 | 0 | 0 | 0 | 0
C[C@@H]1COc2cc(N3CCC[C@H]3CO)ccc2S(=O)(=O)N1 | - | - | 8.0 | - | 0 | 0 | 0
Nc1[nH]c2cc(Cl)ccc2c1C(=O)NCCc1ccc(Cl)cc1 | - | - | 0 | - | - | - | -
SMILES | TAG inh | AHR act | SMARCA2 activ | Efflux pump mplx | Tb MetRS inh | SMARCA2 conf | GAL4-VP16 Luc
Cc1ccc(-c2nc3ccc(C)cn3c2CC2CCCCC2)cc1 | - | - | 8.1 | - | 0 | 0 | 5.1
O=S(=O)(CC1NCc2cc(F)ccc21)NC1CCCC1 (stereo not drawn) | - | - | 0 | - | - | - | -
CCN1CCN(C(=O)/C=C/c2ccc(C(C)C)cc2)CC1 | 0 | 0 | 0 | 0 | 0 | - | -
CCOCCCNc1ccc(-c2ccccc2)nn1 | - | 0 | 12 | 0 | 0 | 10 | 6.1
CC(=O)c1ccc([C@H](O)[C@H](C)C(=O)N(C)c2ccccc2)cc1 | - | - | 0 | - | - | - | -
C[C@@H]1CN([C@H](C)CO)C(=O)c2ccccc2-c2ccccc2CO[C@@H]1CN(C)C(=O)Nc1ccccc1 | - | - | 0 | - | - | - | -
